Experimental data taken from ChEMBL document CHEMBL3616436, “Synthesis, cytotoxicity and antimicrobial activity of thiourea derivatives incorporating 3-(trifluoromethyl)phenyl moiety” (Eur J Med Chem, 2015).
Converted amounts (≈) assume the structure as drawn. The source made the active and inactive calls. The rule behind the calls is not given here.

Legend:
Staphylococcus aureus [1] = assay: Antimicrobial activity against hospital methicillin-resistant Staphylococcus aureus 57/05 after 18 hrs by twofold serial microdilution method; type: functional; settings: 57/05, 18 h
Method in brief: (§1)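 Twofold serial microdilution in Mueller-Hinton broth. Compound stock was made in DMSO and diluted in sterile water. Tested range was 0.125–512 µg/mL. Final inoculum was 10^5 CFU/mL. Plates were incubated 18 h at 35 °C. MIC is the lowest concentration preventing visible growth.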

Coxsackievirus B5 = assay: Antiviral activity against Human coxsackievirus B5 ATCC VR-29 infected in African green monkey Vero 76 cells assessed as reduction of virus-plaque formation after 3 days by crystal violet staining; type: functional, organism-based; settings: Enterovirus B, ATCC VR-29, Vero, 72 h
Method in brief: (§2)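 Plaque reduction: Vero-76 at 2x10^5 cells/well grown to confluent monolayers, infected 2 h at 50–100 PFU/well; after removing unadsorbed virus, overlay of D-MEM, 1% inactivated FBS, 0.75% methylcellulose with or without serial compound dilutions; 3 days at 37°C, fixed and stained with crystal violet in 50% ethanol, plaques counted; EC50 by linear regression.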

Human alphaherpesvirus 1 = assay: Antiviral activity against Human herpesvirus 1 KOS ATCC VR-1493 infected in African green monkey Vero 76 cells assessed as reduction of virus-plaque formation after 3 days by crystal violet staining; type: functional, organism-based; settings: Human alphaherpesvirus 1, KOS ATCC VR1493, Vero, 72 h; method in brief: as §2
[2] = Cytotoxicity against BHK cells assessed as cell viability after 48 to 96 hrs by MTT assay; type: cell-based, Mesocricetus auratus; settings: hamster
[3] = test system: Staphylococcus epidermidis; assay: Antimicrobial activity against hospital methicillin-resistant Staphylococcus epidermidis 31/04 after 18 hrs by twofold serial microdilution method; type: functional; settings: 31/04, 18 h; method in brief: as §1
Micrococcus luteus = assay: Antimicrobial activity against Micrococcus luteus ATCC 10240 at 400 ug after 18 hrs by disc-diffusion method; type: functional; settings: for zone of inhibition at 400 µg/disc: ATCC 10240, 18 h, read-out: IZ
Method in brief: (§3)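 Disc diffusion on Mueller-Hinton II agar per CLSI; 9 mm paper discs loaded with 400 µg compound from DMSO solution, dried, placed on agar; growth inhibition zone diameter read after 18 h at 35°C.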

Staphylococcus aureus [4] = assay: Ratio of ciprofloxacin MIC to compound MIC for hospital methicillin-resistant Staphylococcus aureus 80/05 after 18 hrs by twofold serial microdilution method; type: functional
Method in brief: (§4)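 Ratio of MICs for ciprofloxacin and test agent, each from twofold serial broth microdilution in Mueller-Hinton broth following CLSI guidelines. DMSO stock was diluted in sterile water to 0.125–512 µg/mL, with a final inoculum of 10^5 CFU/mL.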

[5] = test system: Staphylococcus epidermidis; assay: Antimicrobial activity against hospital methicillin-resistant Staphylococcus epidermidis 62/04 after 18 hrs by twofold serial microdilution method; type: functional; settings: 62/04, 18 h; method in brief: as §1
[6] = test system: Mycobacterium tuberculosis; assay: Antimycobacterial activity against drug-sensitive Mycobacterium tuberculosis Spec. 192; type: functional
Method in brief: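 Classical test-tube successive-dilution method in Youmans' modification of Proskauer and Beck liquid medium with 10% bovine serum. Inoculum came from 14-day cultures. DMSO stock was 10 mg/mL, diluted geometrically in medium. Tubes were incubated at 37 °C. Concentrations tested were 3.1, 6.2, 12.5, 25, 50 and 100 µg/ml. MIC is the minimum concentration inhibiting growth relative to compound-free tubes.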

Yellow fever virus = assay: Antiviral activity against Yellow fever virus 17D infected in BHK cells assessed as protection against virus-induced cytopathogenicity after 3 to 4 days by MTT assay; type: functional, cell-based
[7] = test system: Staphylococcus epidermidis; assay: Ratio of ciprofloxacin MIC to compound MIC for hospital methicillin-resistant Staphylococcus epidermidis 23/04 after 18 hrs by twofold serial microdilution method; type: functional; method in brief: as §4
[8] = test system: Human immunodeficiency virus 1; assay: Antiviral activity against HIV1 3B infected in human MT4 cells assessed as protection against virus-induced cytopathogenicity by MTT assay; type: functional, organism-based; settings: Human immunodeficiency virus 1, 3B
Staphylococcus aureus [9] = assay: Antimicrobial activity against Staphylococcus aureus ATCC 29213 at 400 ug after 18 hrs by disc-diffusion method; type: functional; settings: ATCC 29213, 18 h, read-out: IZ; method in brief: as §3
Vaccinia virus = assay: Antiviral activity against Human Vaccinia virus ATCC VR-1549 infected in African green monkey Vero 76 cells assessed as reduction of virus-plaque formation after 3 days by crystal violet staining; type: functional, organism-based; settings: Orthopoxvirus vaccinia, ATCC VR-1549, Vero, 72 h
[10] = test system: Staphylococcus epidermidis; assay: Antimicrobial activity against Staphylococcus epidermidis ATCC 12228 after 18 hrs by twofold serial microdilution method; type: functional; settings: ATCC 12228, 18 h
[11] = Cytotoxicity against African green monkey Vero 76 cells assessed as cell viability after 48 to 96 hrs by crystal violet staining; type: cell-based; settings: chlorocebus sabaeus
Staphylococcus aureus [12] = assay: Antimicrobial activity against Staphylococcus aureus ATCC 25923 at 400 ug after 18 hrs by disc-diffusion method; type: functional; settings: ATCC 25923, 18 h, read-out: IZ; method in brief: as §3
Staphylococcus aureus [13] = assay: Antimicrobial activity against Staphylococcus aureus ATCC 6538 after 18 hrs by twofold serial microdilution method; type: functional; settings: ATCC 6538, 18 h
[14] = test system: Staphylococcus epidermidis; assay: Antimicrobial activity against hospital methicillin-resistant Staphylococcus epidermidis 16/04 after 18 hrs by twofold serial microdilution method; type: functional; settings: 16/04, 18 h; method in brief: as §1
Staphylococcus aureus [15] = assay: Antimicrobial activity against hospital methicillin-resistant Staphylococcus aureus 522/11 after 18 hrs by twofold serial microdilution method; type: functional; settings: 522/11, 18 h; method in brief: as §1
[16] = test system: Staphylococcus epidermidis; assay: Ratio of ciprofloxacin MIC to compound MIC for hospital methicillin-resistant Staphylococcus epidermidis 151/04 after 18 hrs by twofold serial microdilution method; type: functional; method in brief: as §4
Staphylococcus aureus [17] = assay: Antimicrobial activity against hospital methicillin-resistant Staphylococcus aureus 573/11 after 18 hrs by twofold serial microdilution method; type: functional; settings: 573/11, 18 h; method in brief: as §1
Staphylococcus aureus [18] = assay: Ratio of ciprofloxacin MIC to compound MIC for hospital methicillin-resistant Staphylococcus aureus 522/11 after 18 hrs by twofold serial microdilution method; type: functional; method in brief: as §4
[19] = test system: Mammalian orthoreovirus 1; assay: Antiviral activity against Reovirus type-1 ATCC VR-214 infected in BHK cells assessed as protection against virus-induced cytopathogenicity after 3 to 4 days by MTT assay; type: functional, cell-based; settings: Mammalian orthoreovirus 1, ATCC VR-214, BHK
Method in brief: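 Cells seeded in 96-well plates (BHK 5x10^4, MDBK 3x10^4 cells/well), grown overnight to confluence, infected at m.o.i. 0.01 (BHK for Reo-1, MDBK for BVDV); serial compound dilutions in maintenance medium with 0.5% inactivated FBS added after 1 h; viability by MTT after 3–4 days at 37°C; EC50 for 50% protection by linear regression.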

Staphylococcus aureus [20] = assay: Ratio of ciprofloxacin MIC to compound MIC for hospital methicillin-resistant Staphylococcus aureus 79/05 after 18 hrs by twofold serial microdilution method; type: functional; method in brief: as §4
Enterococcus faecalis = assay: Antimicrobial activity against Enterococcus faecalis ATCC 29212 at 400 ug after 18 hrs by disc-diffusion method; type: functional; settings: for zone of inhibition at 400 µg/disc: ATCC 29212, 18 h, read-out: IZ; method in brief: as §3
Staphylococcus aureus [21] = assay: Ratio of ciprofloxacin MIC to compound MIC for hospital methicillin-resistant Staphylococcus aureus 54/05 after 18 hrs by twofold serial microdilution method; type: functional; method in brief: as §4
Staphylococcus aureus [22] = assay: Antimicrobial activity against hospital methicillin-resistant Staphylococcus aureus 54/05 after 18 hrs by twofold serial microdilution method; type: functional; settings: 54/05, 18 h; method in brief: as §1
Staphylococcus aureus [23] = assay: Ratio of ciprofloxacin MIC to compound MIC for hospital methicillin-resistant Staphylococcus aureus 57/05 after 18 hrs by twofold serial microdilution method; type: functional; method in brief: as §4

| SMILES | MIC (Staphylococcus aureus [1]) | EC50 (Coxsackievirus B5) | EC50 (Human alphaherpesvirus 1) | CC50 [2] | MIC [3] | Ratio (Staphylococcus aureus [4]) | MIC [5] | MIC [6] | EC50 (Yellow fever virus) | Ratio [7] | EC50 [8] | zone of inhibition at 400 µg/disc (Staphylococcus aureus [9]) | EC50 (Vaccinia virus) | MIC [10] | CC50 [11] | zone of inhibition at 400 µg/disc (Staphylococcus aureus [12]) | MIC (Staphylococcus aureus [13]) | MIC [14] | MIC (Staphylococcus aureus [15]) | MIC (Staphylococcus aureus [17]) | further results |
| --- | --- | --- | --- | --- | --- | --- | --- | --- | --- | --- | --- | --- | --- | --- | --- | --- | --- | --- | --- | --- | --- |
| FC(F)(F)c1cccc(NC(=S)Nc2ccc(Cl)cc2)c1 | 16 µg/mL (≈ 48.4 µM) | > 11 µM | > 11 µM | 10 µM | 16 µg/mL (≈ 48.4 µM) | 128 | 16 µg/mL (≈ 48.4 µM) | > 100 µg/mL | > 10 µM | 128 | > 6.8 µM | 12 mm | > 11 µM | 8 µg/mL (≈ 24.2 µM) | 11 µM | 12 mm | 8 µg/mL (≈ 24.2 µM) | 16 µg/mL (≈ 48.4 µM) | 16 µg/mL (≈ 48.4 µM) | 8 µg/mL (≈ 24.2 µM) | inhibition zone (IZ) (Micrococcus luteus): inactive; Ratio [16]: 128; Ratio (Staphylococcus aureus [18]): 128; EC50 [19]: > 10 µM; Ratio (Staphylococcus aureus [20]): 128; inhibition zone (IZ) (Enterococcus faecalis): inactive; Ratio (Staphylococcus aureus [21]): 128; MIC (Staphylococcus aureus [22]): 16 µg/mL (≈ 48.4 µM); Ratio (Staphylococcus aureus [23]): 128 |
| FC(F)(F)c1cccc(NC(=S)Nc2cccc(Br)c2)c1 | 1 µg/mL (≈ 2.67 µM) | > 14 µM | > 14 µM | 10 µM | 2 µg/mL (≈ 5.33 µM) | 128 | 1 µg/mL (≈ 2.67 µM) | > 100 µg/mL | > 10 µM | 128 | > 9.2 µM | 29 mm | > 14 µM | 2 µg/mL (≈ 5.33 µM) | 14 µM | 28 mm | 1 µg/mL (≈ 2.67 µM) | 2 µg/mL (≈ 5.33 µM) | 0.5 µg/mL (≈ 1.33 µM) | 0.25 µg/mL (≈ 0.666 µM) | zone of inhibition at 400 µg/disc (Micrococcus luteus): 30 mm; Ratio [16]: 128; Ratio (Staphylococcus aureus [18]): 128; EC50 [19]: > 10 µM; Ratio (Staphylococcus aureus [20]): 128; zone of inhibition at 400 µg/disc (Enterococcus faecalis): 18 mm; Ratio (Staphylococcus aureus [21]): 128; MIC (Staphylococcus aureus [22]): 0.5 µg/mL (≈ 1.33 µM); Ratio (Staphylococcus aureus [23]): 128 |
| FC(F)(F)c1cccc(NC(S)=NCc2ccccc2)c1 | 8 µg/mL (≈ 25.8 µM) | > 35 µM | > 35 µM | 45 µM | 16 µg/mL (≈ 51.6 µM) | 128 | 16 µg/mL (≈ 51.6 µM) | 25 µg/mL (≈ 80.6 µM) | > 45 µM | 128 | > 45 µM | 16 mm | > 35 µM | 32 µg/mL (≈ 103 µM) | 35 µM | 19 mm | 8 µg/mL (≈ 25.8 µM) | 16 µg/mL (≈ 51.6 µM) | 16 µg/mL (≈ 51.6 µM) | 16 µg/mL (≈ 51.6 µM) | zone of inhibition at 400 µg/disc (Micrococcus luteus): 15 mm; Ratio [16]: 128; Ratio (Staphylococcus aureus [18]): 128; EC50 [19]: > 45 µM; Ratio (Staphylococcus aureus [20]): 128; inhibition zone (IZ) (Enterococcus faecalis): inactive; Ratio (Staphylococcus aureus [21]): 128; MIC (Staphylococcus aureus [22]): 8 µg/mL (≈ 25.8 µM); Ratio (Staphylococcus aureus [23]): 128 |
| O=C(O)c1cn(C2CC2)c2cc(N3CCNCC3)c(F)cc2c1=O [CIPROFLOXACIN] | 128 µg/mL (≈ 386 µM) |  |  |  | 64 µg/mL (≈ 193 µM) |  | 0.125 µg/mL (≈ 0.377 µM) |  |  |  |  | 22 mm |  | 0.25 µg/mL (≈ 0.754 µM) |  | 26 mm | 0.25 µg/mL (≈ 0.754 µM) | 32 µg/mL (≈ 96.6 µM) | 128 µg/mL (≈ 386 µM) | 64 µg/mL (≈ 193 µM) | zone of inhibition at 400 µg/disc (Micrococcus luteus): 22 mm; zone of inhibition at 400 µg/disc (Enterococcus faecalis): 15 mm |
